What was measured:
[1] = target: Hepatocyte growth factor receptor (Homo sapiens) (UniProt P08581); experiment: Inhibition of human Met assessed as residual enzyme activity at 0.1 uM
[2] = tested on: HT-29; experiment: Antiproliferative activity against human HT29 cells; format: functional, cell-based
Procedure, shortened: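 HCT116, HT29 or MCF7 cells were seeded on day 0 in 1:1 Ham's F12/DMEM-high glucose with 10% FBS and 2 mM L-glutamine, then kept overnight at 37 °C in 5% CO2. On day 1, inhibitor in DMSO, diluted 20-fold in serum- and glutamine-free medium, was added. Viability was read on day 4 as total ATP by CellTiter-Glo luminescence.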

[3] = target: Mitogen-activated protein kinase 10 (Homo sapiens) (UniProt P53779); experiment: Inhibition of human JNK3 kinase assessed as residual enzyme activity at 0.1 uM
[4] = target: Tyrosine-protein kinase Blk (Homo sapiens) (UniProt P51451); experiment: Inhibition of human Blk kinase assessed as residual enzyme activity at 0.1 uM
[5] = Inhibition of CDK5/p25 assessed as residual enzyme activity at 1 uM
[6] = target: Tyrosine-protein kinase receptor UFO (Homo sapiens) (UniProt P30530); experiment: Inhibition of human Axl kinase assessed as residual enzyme activity at 0.1 uM
[7] = target: Tyrosine-protein kinase Lyn (Homo sapiens) (UniProt P07948); experiment: Inhibition of human Lyn kinase assessed as residual enzyme activity at 0.1 uM
Tyrosine-protein kinase Lyn (Homo sapiens), sequence (P07948 2-512 limits assumed): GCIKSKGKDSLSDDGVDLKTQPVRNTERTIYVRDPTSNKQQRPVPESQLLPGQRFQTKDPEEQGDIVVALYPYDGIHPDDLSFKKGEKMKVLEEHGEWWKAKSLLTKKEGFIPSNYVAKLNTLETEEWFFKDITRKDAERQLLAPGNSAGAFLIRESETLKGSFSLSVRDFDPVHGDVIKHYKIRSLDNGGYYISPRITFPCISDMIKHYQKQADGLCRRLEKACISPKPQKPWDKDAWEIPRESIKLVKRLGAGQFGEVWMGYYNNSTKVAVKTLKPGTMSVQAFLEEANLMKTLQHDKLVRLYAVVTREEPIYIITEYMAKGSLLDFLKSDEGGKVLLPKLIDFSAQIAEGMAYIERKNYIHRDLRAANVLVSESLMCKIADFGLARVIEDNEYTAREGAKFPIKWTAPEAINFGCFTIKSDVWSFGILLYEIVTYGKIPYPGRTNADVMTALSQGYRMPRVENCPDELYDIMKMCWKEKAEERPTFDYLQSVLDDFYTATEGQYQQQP

[8] = target: LIM domain kinase 1 (Homo sapiens) (UniProt P53667); experiment: Inhibition of human LIMK1 kinase assessed as residual enzyme activity at 0.1 uM
[9] = target: Receptor-interacting serine/threonine-protein kinase 2 (Homo sapiens) (UniProt O43353); experiment: Inhibition of human RIPK2 kinase assessed as residual enzyme activity at 0.1 uM
[10] = target: Epidermal growth factor receptor (Homo sapiens) (UniProt P00533); experiment: Inhibition of human EGFR kinase assessed as residual enzyme activity at 0.1 uM
[11] = target: Serine/threonine-protein kinase MARK1 (Homo sapiens) (UniProt Q9P0L2); experiment: Inhibition of human MARK1 kinase assessed as residual enzyme activity at 0.1 uM
[12] = target: Ribosomal protein S6 kinase alpha-5 (Homo sapiens) (UniProt O75582); experiment: Inhibition of human MSK1 kinase assessed as residual enzyme activity at 0.1 uM
Ribosomal protein S6 kinase alpha-5 (Homo sapiens), sequence (O75582 whole entry, looked up): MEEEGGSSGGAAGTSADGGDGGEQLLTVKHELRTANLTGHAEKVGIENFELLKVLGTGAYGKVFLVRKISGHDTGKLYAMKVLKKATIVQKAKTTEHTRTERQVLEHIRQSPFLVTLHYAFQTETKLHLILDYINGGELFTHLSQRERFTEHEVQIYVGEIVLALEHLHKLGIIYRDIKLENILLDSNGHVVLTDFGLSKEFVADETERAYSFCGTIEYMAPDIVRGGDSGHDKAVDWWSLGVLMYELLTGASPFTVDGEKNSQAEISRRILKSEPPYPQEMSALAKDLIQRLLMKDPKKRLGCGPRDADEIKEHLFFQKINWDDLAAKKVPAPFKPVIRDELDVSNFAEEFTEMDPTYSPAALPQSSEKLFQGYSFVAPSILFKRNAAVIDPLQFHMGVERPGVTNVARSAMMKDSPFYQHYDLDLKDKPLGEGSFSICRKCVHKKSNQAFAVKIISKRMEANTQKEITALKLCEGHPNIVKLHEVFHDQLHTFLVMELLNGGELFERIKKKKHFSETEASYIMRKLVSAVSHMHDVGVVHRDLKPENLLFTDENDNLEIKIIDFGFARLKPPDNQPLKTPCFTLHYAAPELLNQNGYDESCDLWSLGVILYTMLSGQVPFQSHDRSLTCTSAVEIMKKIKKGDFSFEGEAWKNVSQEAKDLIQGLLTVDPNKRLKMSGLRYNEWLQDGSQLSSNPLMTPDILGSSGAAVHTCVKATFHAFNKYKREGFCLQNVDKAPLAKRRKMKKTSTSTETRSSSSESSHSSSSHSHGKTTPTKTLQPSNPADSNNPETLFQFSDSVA

[13] = target: MAP kinase-activated protein kinase 2 (Homo sapiens) (UniProt P49137); experiment: Inhibition of human MAPKAP-K2 kinase assessed as residual enzyme activity at 0.1 uM
[14] = target: Angiopoietin-1 receptor (Homo sapiens) (UniProt Q02763); experiment: Inhibition of human Tie2 kinase assessed as residual enzyme activity at 0.1 uM
[15] = target: Tyrosine-protein kinase Fer (Homo sapiens) (UniProt P16591); experiment: Inhibition of human Fer kinase assessed as residual enzyme activity at 0.1 uM
[16] = target: CDK6/cyclin D3 (Homo sapiens) (UniProt P30281+Q00534); experiment: Inhibition of CDK6/CyclinD3 assessed as residual enzyme activity at 1 uM; format: protein-complex assay
[17] = target: Dual specificity mitogen-activated protein kinase kinase 6 (Homo sapiens) (UniProt P52564); experiment: Inhibition of human MKK6 assessed as residual enzyme activity at 0.1 uM
[18] = tested on: HCT-116; experiment: Antitumor activity in human HCT116 cells xenografted athymic mouse assessed as growth inhibition at 1 mg/kg, po qd; format: functional; settings: read-out: TGI
[19] = target: Dual specificity tyrosine-phosphorylation-regulated kinase 2 (Homo sapiens) (UniProt Q92630); experiment: Inhibition of human DYRK2 kinase assessed as residual enzyme activity at 0.1 uM
Dual specificity tyrosine-phosphorylation-regulated kinase 2 (Homo sapiens), sequence (Q92630 whole entry): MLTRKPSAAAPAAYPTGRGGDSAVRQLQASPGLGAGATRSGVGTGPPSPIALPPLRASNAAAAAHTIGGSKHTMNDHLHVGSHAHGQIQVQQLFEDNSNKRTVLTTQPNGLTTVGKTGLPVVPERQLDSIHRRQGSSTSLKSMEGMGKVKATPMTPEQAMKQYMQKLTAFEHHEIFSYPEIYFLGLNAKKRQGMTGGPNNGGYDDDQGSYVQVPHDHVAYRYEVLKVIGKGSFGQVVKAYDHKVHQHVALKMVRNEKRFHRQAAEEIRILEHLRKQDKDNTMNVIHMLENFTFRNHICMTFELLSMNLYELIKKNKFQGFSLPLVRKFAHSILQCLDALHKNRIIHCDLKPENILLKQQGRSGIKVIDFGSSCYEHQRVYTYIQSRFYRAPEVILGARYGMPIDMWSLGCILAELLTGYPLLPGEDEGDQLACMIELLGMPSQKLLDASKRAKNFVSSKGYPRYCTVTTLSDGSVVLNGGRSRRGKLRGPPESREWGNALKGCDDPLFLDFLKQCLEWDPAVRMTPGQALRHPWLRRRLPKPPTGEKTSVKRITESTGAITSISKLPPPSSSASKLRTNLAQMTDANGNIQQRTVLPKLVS

[20] = target: Cyclin-dependent kinase 7 (Homo sapiens) (UniProt P50613); experiment: Inhibition of CDK7/CyclinH/MAT1 at assessed as residual enzyme activity at 1 uM
[21] = target: Ephrin type-B receptor 4 (Homo sapiens) (UniProt P54760); experiment: Inhibition of human EphB4 kinase assessed as residual enzyme activity at 0.1 uM
[22] = target: Mast/stem cell growth factor receptor Kit (Homo sapiens) (UniProt P10721); experiment: Inhibition of human cKit assessed as residual enzyme activity at 0.1 uM
[23] = target: Misshapen-like kinase 1 (Homo sapiens) (UniProt Q8N4C8); experiment: Inhibition of human MINK assessed as residual enzyme activity at 0.1 uM
[24] = target: Tyrosine-protein kinase ABL1 (Homo sapiens) (UniProt P00519); experiment: Inhibition of human Abl assessed as residual enzyme activity at 0.1 uM
[25] = target: Ephrin type-A receptor 5 (Homo sapiens) (UniProt P54756); experiment: Inhibition of human EphA5 kinase assessed as residual enzyme activity at 0.1 uM
[26] = target: Vascular endothelial growth factor receptor 1 (Homo sapiens) (UniProt P17948); experiment: Inhibition of human Flt1 assessed as residual enzyme activity at 0.1 uM
[27] = target: NUAK family SNF1-like kinase 1 (Homo sapiens) (UniProt O60285); experiment: Inhibition of human ARK5 kinase assessed as residual enzyme activity at 0.1 uM
NUAK family SNF1-like kinase 1 (Homo sapiens), sequence (O60285 whole entry): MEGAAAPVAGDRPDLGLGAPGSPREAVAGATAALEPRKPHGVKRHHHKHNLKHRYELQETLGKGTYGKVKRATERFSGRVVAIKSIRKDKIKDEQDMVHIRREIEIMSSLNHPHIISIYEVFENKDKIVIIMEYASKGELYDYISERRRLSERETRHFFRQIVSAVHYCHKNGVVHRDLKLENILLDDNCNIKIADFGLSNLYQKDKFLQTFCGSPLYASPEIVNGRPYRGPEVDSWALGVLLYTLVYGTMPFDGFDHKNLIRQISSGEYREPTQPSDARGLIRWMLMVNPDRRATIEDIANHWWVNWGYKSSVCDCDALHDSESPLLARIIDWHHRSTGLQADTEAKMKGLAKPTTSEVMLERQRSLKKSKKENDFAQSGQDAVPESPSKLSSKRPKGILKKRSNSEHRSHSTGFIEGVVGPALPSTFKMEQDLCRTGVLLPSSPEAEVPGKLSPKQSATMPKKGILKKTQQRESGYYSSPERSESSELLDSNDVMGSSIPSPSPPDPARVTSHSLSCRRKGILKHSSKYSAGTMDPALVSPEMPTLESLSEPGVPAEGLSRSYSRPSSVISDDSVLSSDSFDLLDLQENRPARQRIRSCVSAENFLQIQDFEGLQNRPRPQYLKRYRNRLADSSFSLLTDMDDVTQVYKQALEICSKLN

[28] = target: Serine/threonine-protein kinase Nek6 (Homo sapiens) (UniProt Q9HC98); experiment: Inhibition of human NEK6 kinase assessed as residual enzyme activity at 0.1 uM
Serine/threonine-protein kinase Nek6 (Homo sapiens), sequence (Q9HC98 whole entry): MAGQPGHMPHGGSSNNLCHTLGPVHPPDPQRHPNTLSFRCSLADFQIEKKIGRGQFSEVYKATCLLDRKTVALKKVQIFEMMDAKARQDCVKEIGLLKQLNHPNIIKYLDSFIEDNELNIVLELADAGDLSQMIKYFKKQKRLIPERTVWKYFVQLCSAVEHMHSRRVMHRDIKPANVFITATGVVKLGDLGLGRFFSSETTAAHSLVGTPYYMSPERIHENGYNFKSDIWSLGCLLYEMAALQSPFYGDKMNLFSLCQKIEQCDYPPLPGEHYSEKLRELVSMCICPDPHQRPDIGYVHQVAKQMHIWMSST

[29] = target: Ribosomal protein S6 kinase alpha-1 (Homo sapiens, UniProt Q15418); experiment: Inhibition of human Rsk1 kinase assessed as residual enzyme activity at 0.1 uM
[30] = target: Serine/threonine-protein kinase 4 (MST1/STK4) (Homo sapiens) (UniProt Q13043); experiment: Inhibition of human MST1 kinase assessed as residual enzyme activity at 0.1 uM
Serine/threonine-protein kinase 4 (MST1/STK4) (Homo sapiens), sequence (Q13043 whole entry, looked up): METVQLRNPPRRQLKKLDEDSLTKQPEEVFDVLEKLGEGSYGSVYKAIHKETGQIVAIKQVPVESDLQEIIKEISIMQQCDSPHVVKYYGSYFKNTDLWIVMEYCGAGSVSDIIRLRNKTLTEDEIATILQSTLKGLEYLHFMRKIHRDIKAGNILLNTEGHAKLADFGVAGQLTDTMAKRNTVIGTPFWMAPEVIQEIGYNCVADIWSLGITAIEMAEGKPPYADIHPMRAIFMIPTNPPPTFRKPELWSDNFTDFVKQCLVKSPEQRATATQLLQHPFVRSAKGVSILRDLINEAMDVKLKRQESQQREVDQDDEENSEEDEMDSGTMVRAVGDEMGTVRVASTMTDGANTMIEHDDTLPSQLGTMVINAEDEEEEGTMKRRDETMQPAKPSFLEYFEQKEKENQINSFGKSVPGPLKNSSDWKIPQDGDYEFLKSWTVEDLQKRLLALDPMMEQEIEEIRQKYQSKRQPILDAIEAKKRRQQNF

[31] = target: Tyrosine-protein kinase BTK (Homo sapiens) (UniProt Q06187); experiment: Inhibition of human BTK kinase assessed as residual enzyme activity at 0.1 uM
Tyrosine-protein kinase BTK (Homo sapiens), sequence (Q06187 whole entry): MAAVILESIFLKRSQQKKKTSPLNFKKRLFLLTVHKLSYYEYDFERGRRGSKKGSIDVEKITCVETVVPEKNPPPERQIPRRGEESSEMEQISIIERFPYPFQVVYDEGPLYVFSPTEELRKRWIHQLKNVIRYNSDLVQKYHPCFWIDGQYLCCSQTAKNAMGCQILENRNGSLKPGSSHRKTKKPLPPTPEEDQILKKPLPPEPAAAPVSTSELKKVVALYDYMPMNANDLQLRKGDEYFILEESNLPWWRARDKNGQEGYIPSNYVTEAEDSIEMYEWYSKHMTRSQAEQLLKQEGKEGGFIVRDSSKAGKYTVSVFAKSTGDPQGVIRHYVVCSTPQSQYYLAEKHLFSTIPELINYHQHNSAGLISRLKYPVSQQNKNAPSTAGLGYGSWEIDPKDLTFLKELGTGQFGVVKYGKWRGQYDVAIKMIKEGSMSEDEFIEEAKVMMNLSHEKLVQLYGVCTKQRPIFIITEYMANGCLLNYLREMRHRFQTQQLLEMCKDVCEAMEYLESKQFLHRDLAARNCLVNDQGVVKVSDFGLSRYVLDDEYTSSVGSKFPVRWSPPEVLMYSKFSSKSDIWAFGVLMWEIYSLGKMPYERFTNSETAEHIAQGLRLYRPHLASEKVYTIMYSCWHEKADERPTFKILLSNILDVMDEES

[32] = target: SRSF protein kinase 1 (Homo sapiens) (UniProt Q96SB4); experiment: Inhibition of human SRPK1 kinase assessed as residual enzyme activity at 0.1 uM
[33] = target: Protein kinase C alpha type (Homo sapiens) (UniProt P17252); experiment: Inhibition of human PKCalpha assessed as residual enzyme activity at 0.1 uM
[34] = target: Serine/threonine-protein kinase D2 (Homo sapiens) (UniProt Q9BZL6); experiment: Inhibition of human PKD2 kinase assessed as residual enzyme activity at 0.1 uM
Serine/threonine-protein kinase D2 (Homo sapiens), sequence (Q9BZL6 whole entry): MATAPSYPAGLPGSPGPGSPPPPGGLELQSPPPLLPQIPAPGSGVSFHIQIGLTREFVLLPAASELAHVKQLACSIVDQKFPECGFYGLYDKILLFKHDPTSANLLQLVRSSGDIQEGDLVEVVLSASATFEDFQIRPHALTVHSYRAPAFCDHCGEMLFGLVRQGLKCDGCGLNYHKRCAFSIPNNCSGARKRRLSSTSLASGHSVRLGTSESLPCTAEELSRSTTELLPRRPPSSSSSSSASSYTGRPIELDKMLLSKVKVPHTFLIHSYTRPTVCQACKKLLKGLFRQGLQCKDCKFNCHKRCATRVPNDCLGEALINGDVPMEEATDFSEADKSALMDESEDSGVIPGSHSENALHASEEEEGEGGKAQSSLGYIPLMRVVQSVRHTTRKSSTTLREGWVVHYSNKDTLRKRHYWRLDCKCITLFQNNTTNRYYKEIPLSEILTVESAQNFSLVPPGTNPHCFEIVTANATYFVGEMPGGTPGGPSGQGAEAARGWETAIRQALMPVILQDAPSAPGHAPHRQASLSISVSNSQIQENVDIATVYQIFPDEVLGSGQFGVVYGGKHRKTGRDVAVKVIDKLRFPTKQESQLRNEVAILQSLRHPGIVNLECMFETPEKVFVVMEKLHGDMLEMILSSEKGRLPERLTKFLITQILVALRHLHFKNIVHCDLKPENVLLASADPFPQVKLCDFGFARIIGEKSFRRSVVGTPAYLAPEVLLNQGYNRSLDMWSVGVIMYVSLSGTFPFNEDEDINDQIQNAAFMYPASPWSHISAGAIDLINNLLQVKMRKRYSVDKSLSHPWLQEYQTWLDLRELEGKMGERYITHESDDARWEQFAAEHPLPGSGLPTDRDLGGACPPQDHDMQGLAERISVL

[35] = species: Homo sapiens; experiment: Inhibition of human PKG1alpha kinase assessed as residual enzyme activity at 0.1 uM
[36] = species: Homo sapiens; experiment: Inhibition of human PKBalpha assessed as residual enzyme activity at 0.1 uM
[37] = species: Rattus norvegicus; experiment: Inhibition of rat AMPK assessed as residual enzyme activity at 0.1 uM
[38] = target: Inhibitor of nuclear factor kappa-B kinase subunit beta (Homo sapiens) (UniProt O14920); experiment: Inhibition of human IKK-beta kinase assessed as residual enzyme activity at 0.1 uM
[39] = target: Serine/threonine-protein kinase MARK2 (Homo sapiens) (UniProt Q7KZI7); experiment: Inhibition of human PAR-1Balpha kinase assessed as residual enzyme activity at 0.1 uM

Activity [1]: 68% | IC50 [2]: 70 nM | Activity [3]: 101% | Activity [4]: 62% | Activity [5]: 8% | Activity [6]: 66% | Activity [7]: 60% | Activity [8]: 79% | Activity [9]: 95% | Activity [10]: 107% | Activity [11]: 41% | Activity [12]: 96% | Activity [13]: 104% | Activity [14]: 75% | Activity [15]: 53% | Activity [16]: 103% | Activity [17]: 102% | Activity [19]: 107% | Activity [20]: 82% | Activity [21]: 99% | Activity [22]: 77% | Activity [23]: 110% | Activity [24]: 71% | Activity [25]: 105% | Activity [26]: 13% | Activity [27]: 9% | Activity [28]: 95% | Activity [29]: 29% | Activity [30]: 49% | Activity [31]: 86% | Activity [32]: 104% | Activity [33]: 103% | Activity [34]: 105% | Activity [35]: 100% | Activity [36]: 100% | Activity [37]: 70% | Activity [38]: 114% | Activity [39]: 42%
Compound: CCN1C(=O)C(C)(C)c2cc3[nH]c4c(c3cc21)CCCc1c(C)n[nH]c1-4
inhibition in vivo at 1 mg/kg [18]: 52%

— ChEMBL document CHEMBL1155876 (J Med Chem, 2008)
